Source: PubChem BioAssay
Results filed as inconclusive are left out.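 Rule for the calls, unless noted: active = viability increase at or above a cutoff of the median across tested compounds plus 3 SD (cut at about 8.5% in these data, passing the limit was not always enough); inconclusive = some gains above the cutoff, reason not given; inactive = the rest.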

Columns and labels:
[1] = OD615 S. cerevisiae growth inhibition, permissive medium, pilot counter-assay, permissive growth control for S. cerevisiae lifespan shortening project (AID 705;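 active = growth inhibition above 25% in both replicates, a cutoff set 3 SD above the mean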); details: OD615, 24 h, at 10 µM, stronger effect = higher value
Method in brief: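 assay system = Saccharomyces cerevisiae strain carrying genetically modified DeaD replicative-lifespan system | technique = absorbance (optical density) at 615 nm | buffer or medium = permissive raffinose/galactose medium | timing = cells pre-grown 4 h, then 24 h compound exposure, 30 °C humidified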

[2] = Restrictive medium S. cerevisiae growth inhibition, OD615, pilot screen of yeast lifespan reduction project, restrictive growth control (AID 706;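 active = growth inhibition above a set limit, 3 SD over mean compound inhibition, in both replicates, cut at about 43% in these data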;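 note: modified DeaD lifespan yeast strain shifted to restrictive glucose medium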); details: OD615, 48 h, at 10 µM, stronger effect = higher value
Method in brief: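 System: modified S. cerevisiae. Buffer or medium: CSMM-D glucose medium. Incubation: 4 h pre-growth plus 48 h compound exposure, 30 °C. Detection: absorbance (optical density) measured at 615 nm.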

[3] = viability gain of MRP-1-high H69AR cells under doxorubicin, pilot screen, MRP-1 activator project, CellTiter-Glo, duplicate (AID 807); details: H69AR viability with doxorubicin, CellTiter-Glo luminescence; at 10 µM; stronger effect = higher value;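 note: compound pretreatment 18-22 h then 72 h combined with doxorubicin; 0% = doxorubicin alone and 100% = vehicle without doxorubicin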
[4] = growth suppression of beta-catenin knockout HCT116, pilot screen, human colon tumor cells (AID 823;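 active = cell viability at or below a set limit in both duplicate runs, the limit being the all-compound median minus 4 SD, cut at about 23% in these data, passing the limit was not always enough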;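 note: 0% = wells killed by 20 µM Hyamine and 100% = untreated DMSO cell wells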); details: CellTiter-Glo, 60 h, at 10 µM, stronger effect = lower value
[5] = growth suppression of PTEN-deleted HCT116, pilot screen, cell-based, HCT116 clonal line, CellTiter-Glo (AID 824;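 active = viability at or below 27.92% in each of two runs, the all-compound median minus 4 SD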;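 note: 0% = 20 µM Hyamine control and 100% = vehicle cell control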); details: 60 h, at 10 µM, stronger effect = lower value
[6] = inhibitors of the yeast RAM network, pilot screen, dse1pr::URA3 reporter, 5-FOA selection (AID 869;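 active = inhibition over a set limit, the all-compound mean plus 3 SD, in both replicate runs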;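 note: 0% = DMSO wells with no growth and 100% = 10 µM 1-NA-PP1 with full growth; RAM network block rescues cells from 5-FOA so hits raise OD615 growth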); details: S. cerevisiae dse1pr::URA3 5-FOA growth, OD615, 2 d; at 10 µM; stronger effect = higher value; strain carries analog-sensitive mutant Cbk1 kinase
[7] = RAM signaling pathway blockade in yeast – S. cerevisiae, Pdr1DBD-CYC8 efflux-inhibited sensitized strain, primary screen (AID 1298;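 active = RAM network inhibition above 8.4% in each of two replicates, 3 SD over the compound average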;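 note: 0% = DMSO untreated cells without growth and 100% = 10 µM 1-NA-PP1 full growth; higher means more yeast growth rescued from 5-FOA killing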); details: S. cerevisiae cbk1-as DSE1-URA3 strain, 5-FOA growth OD615, 2 d; at 50 µM; stronger effect = higher value

CCOC(=O)N1CCN(C2CC(=O)N(c3ccccc3)C2=O)CC1 (stereo not drawn)
inactive: growth inhibition [1] 4.38% | growth inhibition [2] 10.5% | viability increase [3] 0.58% | viability [4] 100% | viability [5] 101% | inhibition [6] 0.005% | RAM network inhibition [7] -0.04%

O=C(c1cc(F)c(F)cc1Cl)N1CCCCC1
inactive: growth inhibition [1] -2.35% | growth inhibition [2] 1.34% | viability increase [3] -1.35% | viability [4] 92.1% | viability [5] 90.6% | inhibition [6] 2.08% | RAM network inhibition [7] 2.31%

CC(=O)C1C(c2ccccc2Cl)NC(=O)NC1(O)C(F)(F)F (stereo not drawn)
inactive: growth inhibition [1] -3.3% | growth inhibition [2] -12.1% | viability increase [3] -0.31% | viability [4] 112% | viability [5] 102% | inhibition [6] 1.93% | RAM network inhibition [7] -0.82%

Cc1cc(Nc2ccc(F)cc2F)n2nc(C)nc2n1
inactive: growth inhibition [1] -20.2% | growth inhibition [2] -3.57% | viability increase [3] -1.98% | viability [4] 104% | viability [5] 98.5% | inhibition [6] 0.33% | RAM network inhibition [7] 2.94%

CCOC(=O)c1[nH]c2ccccc2c1NC(=O)c1ccc(Br)o1
inactive: growth inhibition [1] -6.18% | growth inhibition [2] -1.93% | viability increase [3] -3.95% | viability [4] 70.3% | viability [5] 69.9% | inhibition [6] 0.96% | RAM network inhibition [7] 7.09%

O=C(NC1CCCCCC1)C1CCN(C(=O)Cc2ccccc2)CC1
inactive: growth inhibition [1] -11.1% | growth inhibition [2] -9.52% | viability increase [3] -1.12% | viability [4] 101% | viability [5] 94.3% | inhibition [6] 0.785% | RAM network inhibition [7] 3.07%

CC1(C)CC(=O)C2=C(C1)N(c1ccc(F)cc1)C(=O)CC2c1cccnc1 (stereo not drawn)
inactive: growth inhibition [1] 0.065% | growth inhibition [2] -2% | viability increase [3] -2.17% | viability [4] 95.9% | viability [5] 100% | inhibition [6] 2.41% | RAM network inhibition [7] 5.94%

O=C(O)c1ccc(CSc2nnc(-c3ccco3)o2)cc1
inactive: growth inhibition [1] 7.71% | growth inhibition [2] 9.04% | viability increase [3] 0.19% | viability [4] 108% | viability [5] 96.6% | inhibition [6] 0.595% | RAM network inhibition [7] 3.22%

CCOC(=O)C1CCCN(C(=O)N2CCOCC2)C1 (stereo not drawn)
inactive: growth inhibition [1] -4.19% | growth inhibition [2] -5.3% | viability increase [3] -0.82% | viability [4] 97.6% | viability [5] 99.1% | inhibition [6] -0.095% | RAM network inhibition [7] 0.21%

CC(CNCc1ccc2c(c1)OCO2)NCc1ccc2c(c1)OCO2 (stereo not drawn)
inactive: growth inhibition [1] -14% | growth inhibition [2] -7.7% | viability increase [3] -3.34% | viability [4] 75% | viability [5] 77.2% | inhibition [6] -0.175% | RAM network inhibition [7] 1.32%

O=C(C1CCC(CNc2c(N3CCCCC3)c(=O)c2=O)CC1)N1CCN(c2ccccn2)CC1 (stereo not drawn)
inactive: growth inhibition [1] -4.55% | growth inhibition [2] -1.08% | viability increase [3] -0.36% | viability [4] 102% | viability [5] 99.1% | inhibition [6] -0.5% | RAM network inhibition [7] 4.92%

Clc1ccc(CSc2nnc(-c3cccnc3)n2Cc2ccco2)c(Cl)c1
inactive: growth inhibition [1] 1.24% | growth inhibition [2] 34.1% | viability increase [3] -3.29% | viability [4] 87.3% | viability [5] 88.2% | inhibition [6] 2.67% | RAM network inhibition [7] 11.6%

O=C(c1cccc(C(=O)N2CCN(c3ccccc3F)CC2)c1)N1CCN(c2ccccc2F)CC1
inactive: growth inhibition [1] -6.5% | growth inhibition [2] -6.43% | viability increase [3] -2.61% | viability [4] 56.8% | viability [5] 54.9% | inhibition [6] 3.28% | RAM network inhibition [7] 4.24%

CCOc1ccc2nc(N3CCC(C(=O)N4CCN(c5ccccn5)CC4)CC3)sc2c1
inactive: growth inhibition [1] -4.53% | growth inhibition [2] -8.55% | viability increase [3] -6.17% | viability [4] 50.9% | viability [5] 55.7% | inhibition [6] -0.605% | RAM network inhibition [7] 2.36%

CCCCCc1nnc(NC(=O)OCCC)s1
inactive: growth inhibition [1] -1% | growth inhibition [2] 14.7% | viability increase [3] -3.57% | viability [4] 97.8% | viability [5] 91.2% | inhibition [6] 0.63% | RAM network inhibition [7] -0.93%

c1ccc2c(c1)nc(N1CCOCC1)c1nnnn12
inactive: growth inhibition [1] -7.82% | growth inhibition [2] -4.7% | viability increase [3] -3.18% | viability [4] 109% | viability [5] 103% | inhibition [6] 1.38% | RAM network inhibition [7] 10.4%

CC(C)Cc1cc(-c2ccco2)c(C#N)c(N)n1
inactive: growth inhibition [1] -11.4% | growth inhibition [2] -17.1% | viability increase [3] -4.39% | viability [4] 80.9% | viability [5] 89.4% | inhibition [6] 3.23% | RAM network inhibition [7] 9.01%

O=C(O)CC12CSc3[nH]c(=O)sc3C1c1ccccc1OC2=O (stereo not drawn)
inactive: growth inhibition [1] 3.48% | growth inhibition [2] -0.005% | viability increase [3] -2.73% | viability [4] 101% | viability [5] 95% | inhibition [6] 1.14% | RAM network inhibition [7] -0.11%

CCOc1ccc(C2C(C(=O)Nc3ccc(F)cc3)=C(C)Nc3nc(CCCO)nn32)cc1 (stereo not drawn)
inactive: growth inhibition [1] -12.5% | growth inhibition [2] 12.8% | viability increase [3] -0.6% | viability [4] 96.6% | viability [5] 91.5% | inhibition [6] 0.87% | RAM network inhibition [7] 1.21%

Cc1ccc(C(=O)Nc2nc3ccccc3n2CCN2CCCC2)cc1
inactive: growth inhibition [1] -11.4% | growth inhibition [2] -2% | viability increase [3] -5.99% | viability [4] 37.4% | viability [5] 51.5% | inhibition [6] 0.665% | RAM network inhibition [7] 7.05%

CCN(CC)CCNC(=O)Cn1cnc2sc(C)c(S(=O)(=O)N3CCOCC3)c2c1=O
inactive: growth inhibition [1] 6.37% | growth inhibition [2] 4.68% | viability increase [3] -1.11% | viability [4] 99% | viability [5] 99.3% | inhibition [6] 0.39% | RAM network inhibition [7] 6.22%

CC(C)CC(NC(=O)c1ccco1)C(=O)Nc1ccc2c(c1)OCCO2 (stereo not drawn)
inactive: growth inhibition [1] 6.21% | growth inhibition [2] 1.03% | viability increase [3] -1.38% | viability [4] 104% | viability [5] 105% | inhibition [6] -0.32% | RAM network inhibition [7] 1.72%

COc1nc(NC(C)(C)C)nc(Oc2ccc(=O)n(C)n2)n1
inactive: growth inhibition [1] -0.24% | growth inhibition [2] -10.7% | viability increase [3] 0.23% | viability [4] 102% | viability [5] 96.5% | inhibition [6] 0.495% | RAM network inhibition [7] 5.11%

Cn1c(=O)oc2cc(S(=O)(=O)N3CCCC(C(=O)N4CC=C(c5ccccc5)CC4)C3)ccc21 (stereo not drawn)
inactive: growth inhibition [1] -10.7% | growth inhibition [2] 8.07% | viability increase [3] -1.04% | viability [4] 80.9% | viability [5] 82.1% | inhibition [6] 1.17% | RAM network inhibition [7] 4.97%
